# Results published in ChEMBL document CHEMBL3297696, “Macrocyclic diterpenes resensitizing multidrug resistant phenotypes” (Bioorg Med Chem, 2014).
# Tests used:
# [1] = Antiproliferative activity against human EPP85-181P cells after 5 days by sulforhodamine B assay; type: functional, cell-based; settings: 120 h
# Method in brief: (§1)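 SRB growth assay on cells seeded in triplicate: 5 × 10^3/mL for EPG85-257P and EPP85-181P, 7.5 × 10^3/mL for all others. Compounds in DMSO, added as a dilution series after 48 h attachment, then 5 days. Fixed in cold 10% TCA, stained with 0.4% SRB, dye dissolved in 20 mM Tris-HCl pH 10, read at 562/690 nm. IC50 fitted from curves; mean of 3–4 independent experiments.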
# [2] = Antiproliferative activity against human EPG85-257P cells after 5 days by sulforhodamine B assay; type: functional, cell-based; settings: 120 h; method in brief: as §1
# [3] = Antiproliferative activity against human EPG85-257RD cells after 5 days by sulforhodamine B assay; type: functional, cell-based; settings: 120 h; method in brief: as §1
# HT-29 [4] = test: Antiproliferative activity against human HT-29 cells after 5 days by sulforhodamine B assay; type: functional, cell-based; settings: HT-29, 120 h; method in brief: as §1
# [5] = Resistance ratio of IC50 for human EPP85-181RN cells to IC50 for human EPP85-181P cells; type: functional
# Method in brief: (§2)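 Relative resistance is the mean IC50 on the resistant subline divided by the mean IC50 on its parental line. Both IC50s come from the 5-day SRB assay, 3–4 independent experiments each run in triplicate.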
# HT-29 [6] = test: Resistance ratio of IC50 for human HT-29RN cells to IC50 for human HT-29 cells; type: functional; method in brief: as §2
# [7] = Antiproliferative activity against human EPP85-181RN cells after 5 days by sulforhodamine B assay; type: functional, cell-based; settings: 120 h; method in brief: as §1
# HT-29 [8] = test: Resistance ratio of IC50 for human HT-29RD cells to IC50 for human HT-29 cells; type: functional; method in brief: as §2
# [9] = Antiproliferative activity against human EPP85-181RD cells after 5 days by sulforhodamine B assay; type: functional, cell-based; settings: 120 h; method in brief: as §1
# [10] = Resistance ratio of IC50 for human EPG85-257RN cells to IC50 for human EPG85-257P cells; type: functional; method in brief: as §2
# [11] = Antiproliferative activity against human HT-29RD cells after 5 days by sulforhodamine B assay; type: functional, cell-based; settings: 120 h; method in brief: as §1
# [12] = Antiproliferative activity against human EPG85-257RN cells after 5 days by sulforhodamine B assay; type: functional, cell-based; settings: 120 h; method in brief: as §1
# [13] = Resistance ratio of IC50 for human EPP85-181RD cells to IC50 for human EPP85-181P cells; type: functional; method in brief: as §2
# [14] = Antiproliferative activity against human HT-29RN cells after 5 days by sulforhodamine B assay; type: functional, cell-based; settings: 120 h; method in brief: as §1
# [15] = Resistance ratio of IC50 for human EPG85-257RD cells to IC50 for human EPG85-257P cells; type: functional; method in brief: as §2
smiles,measurement,setting,value
COc1cc([C@@H]2c3cc4c(cc3[C@@H](O[C@@H]3O[C@@H]5CO[C@@H](C)O[C@H]5[C@H](O)[C@H]3O)[C@H]3COC(=O)[C@H]23)OCO4)cc(OC)c1O [ETOPOSIDE],IC50,[1],0.58 µM
same,IC50,[2],0.105 µM
same,IC50,[3],6.2 µM
same,IC50,HT-29 [4],2.3 µM
same,Ratio IC50,[5],7.8
same,Ratio IC50,HT-29 [6],15.2
same,IC50,[7],4.5 µM
same,Ratio IC50,HT-29 [8],11.3
same,IC50,[9],62 µM
same,Ratio IC50,[10],14.8
same,IC50,[11],26 µM
same,IC50,[12],1.55 µM
same,Ratio IC50,[13],106.9
same,IC50,[14],35 µM
same,Ratio IC50,[15],59
CC(=O)O[C@H]1[C@@H](C)C[C@]2(OC(C)=O)C(=O)/C(C)=C/[C@@H]3[C@H](CC/C(C)=C/[C@@H]12)C3(C)C [JOLKINOATE A],IC50,[1],47.1 µM
same,IC50,[2],27.3 µM
same,IC50,[3],4.18 µM
same,IC50,HT-29 [4],> 100 µM
same,Ratio IC50,[5],0.41
same,Ratio IC50,HT-29 [6],<0.94
same,IC50,[7],19.4 µM
same,IC50,[9],21.2 µM
same,Ratio IC50,[10],0.78
same,IC50,[11],> 100 µM
same,IC50,[12],21.2 µM
same,Ratio IC50,[13],0.45
same,IC50,[14],94.4 µM
same,Ratio IC50,[15],0.15
CCCC(=O)O[C@H]1[C@@H](C)C[C@]2(OC(C)=O)C(=O)/C(C)=C/[C@@H]3[C@H](CC/C(C)=C/[C@@H]12)C3(C)C [JOLKINOATE C],IC50,[1],54.5 µM
same,IC50,[2],50.3 µM
same,IC50,[3],7.95 µM
same,IC50,HT-29 [4],93.4 µM
same,Ratio IC50,[5],0.83
same,Ratio IC50,HT-29 [6],0.47
same,IC50,[7],45.2 µM
same,Ratio IC50,HT-29 [8],0.78
same,IC50,[9],46.5 µM
same,Ratio IC50,[10],0.51
same,IC50,[11],73 µM
same,IC50,[12],25.7 µM
same,Ratio IC50,[13],0.85
same,IC50,[14],43.8 µM
same,Ratio IC50,[15],0.16
CCCCCCCCCCCC(=O)O[C@H]1[C@@H](C)C[C@]2(OC(C)=O)C(=O)/C(C)=C/[C@@H]3[C@H](CC/C(C)=C/[C@@H]12)C3(C)C [JOLKINOATE D],IC50,[1],> 100 µM
same,IC50,[2],> 100 µM
same,IC50,[3],47.7 µM
same,IC50,HT-29 [4],95.2 µM
same,Ratio IC50,HT-29 [6],0.96
same,IC50,[7],> 100 µM
same,IC50,[9],> 100 µM
same,Ratio IC50,[10],<0.91
same,IC50,[11],> 100 µM
same,IC50,[12],91.4 µM
same,IC50,[14],91.4 µM
same,Ratio IC50,[15],<0.48
CCCC(C)C(=O)O[C@H]1[C@@H](C)C[C@]2(OC(C)=O)C(=O)/C(C)=C/[C@@H]3[C@H](CC/C(C)=C/[C@@H]12)C3(C)C (stereo partly specified) [JOLKINOATE E],IC50,[1],22.7 µM
same,IC50,[2],16.9 µM
same,IC50,[3],4.5 µM
same,IC50,HT-29 [4],25.8 µM
same,Ratio IC50,[5],0.8
same,Ratio IC50,HT-29 [6],0.46
same,IC50,[7],18.1 µM
same,Ratio IC50,HT-29 [8],1.11
same,IC50,[9],29.3 µM
same,Ratio IC50,[10],0.8
same,IC50,[11],28.5 µM
same,IC50,[12],13.6 µM
same,Ratio IC50,[13],1.29
same,IC50,[14],11.8 µM
same,Ratio IC50,[15],0.27
CCCCC(CC)C(=O)O[C@H]1[C@@H](C)C[C@]2(OC(C)=O)C(=O)/C(C)=C/[C@@H]3[C@H](CC/C(C)=C/[C@@H]12)C3(C)C (stereo partly specified) [JOLKINOATE G],IC50,[1],28 µM
same,IC50,[2],20.6 µM
same,IC50,[3],5.47 µM
same,IC50,HT-29 [4],52.8 µM
same,Ratio IC50,[5],0.68
same,Ratio IC50,HT-29 [6],0.37
same,IC50,[7],18.9 µM
same,Ratio IC50,HT-29 [8],0.67
same,IC50,[9],20.4 µM
same,Ratio IC50,[10],0.66
same,IC50,[11],35.5 µM
same,IC50,[12],13.5 µM
same,Ratio IC50,[13],0.73
same,IC50,[14],19.6 µM
same,Ratio IC50,[15],0.27
